{
  "source": "ChEMBL document CHEMBL4038305",
  "about": "“Benzoxaborole Antimalarial Agents. Part 5. Lead Optimization of Novel Amide Pyrazinyloxy Benzoxaboroles and Identification of a Preclinical Candidate” (J Med Chem, 2017)",
  "key": {"[1]": {"test_system": "Salmonella typhimurium", "assay": "Genotoxicity in Salmonella typhimurium TA98 assessed as number of revertants per plate at 150 ug/plate in absence of rat liver S9 fraction by Ames test (reference value: 14 +/- 6)", "assay_type": "toxicity", "conditions": "salmonella enterica subsp. enterica serovar typhimurium"}, "[2]": {"test_system": "Plasmodium falciparum", "assay": "Antimalarial activity against Plasmodium falciparum K1 infected in human erythrocytes assessed as reduction in [3H]-hypoxanthine incorporation preincubated for 24 hrs followed by [3H]-hypoxanthine addition measured after 24 hrs by scintillation counting method", "assay_type": "functional, cell-based"}, "[3]": {"test_system": "Escherichia coli", "assay": "Genotoxicity in Escherichia coli WP2uvrA assessed as number of revertants per plate at 50 ug/plate in absence of rat liver S9 fraction by Ames test (reference value: 45 +/- 9)", "assay_type": "toxicity"}, "[4]": {"test_system": "Escherichia coli", "assay": "Genotoxicity in Escherichia coli WP2uvrA assessed as number of revertants per plate at 5000 ug/plate in absence of rat liver S9 fraction by Ames test (reference value: 45 +/- 9)", "assay_type": "toxicity"}, "[5]": {"test_system": "Salmonella typhimurium", "assay": "Genotoxicity in Salmonella typhimurium TA98 assessed as number of revertants per plate at 1500 ug/plate in absence of rat liver S9 fraction by Ames test (reference value: 14 +/- 6)", "assay_type": "toxicity", "conditions": "salmonella enterica subsp. enterica serovar typhimurium"}, "[6]": {"assay": "Volume of distribution at steady state in Sprague-Dawley rat at 5 mg/kg, iv by HPLC/MS analysis", "assay_type": "ADME, organism-based", "conditions": "in vivo, read-out: Vdss"}, "[7]": {"test_system": "Salmonella typhimurium", "assay": "Genotoxicity in Salmonella typhimurium TA1537 assessed as number of revertants per plate at 500 ug/plate in absence of rat liver S9 fraction by Ames test (reference value: 19 +/- 9)", "assay_type": "toxicity", "conditions": "salmonella enterica subsp. enterica serovar typhimurium"}, "[8]": {"test_system": "Salmonella typhimurium", "assay": "Genotoxicity in Salmonella typhimurium TA98 assessed as number of revertants per plate at 50 ug/plate in presence of rat liver S9 fraction by Ames test (reference value: 19 +/- 8)", "assay_type": "toxicity", "conditions": "salmonella enterica subsp. enterica serovar typhimurium"}, "[9]": {"test_system": "Plasmodium falciparum", "assay": "Antimalarial activity against intraerythrocytic stage of Plasmodium falciparum assessed as time required for maximal killing effect at 10 times IC50 preincubated for 24 hrs followed by [3H]-hypoxanthine addition measured after 24 hrs by scintillation counting method", "assay_type": "functional", "outline": "(§1)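 In vitro P. falciparum parasite reduction ratio assay run at 10×, 30× and 100× IC50. Derived parameters: lag phase (time to maximal killing), PRR (parasites killed per life cycle) and PCT99.9% (time to clear 99.9% of the initial parasite population).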"}, "[10]": {"test_system": "Escherichia coli", "assay": "Genotoxicity in Escherichia coli WP2uvrA assessed as number of revertants per plate at 500 ug/plate in presence of rat liver S9 fraction by Ames test (reference value: 42 +/- 6)", "assay_type": "toxicity"}, "[11]": {"test_system": "Salmonella typhimurium", "assay": "Genotoxicity in Salmonella typhimurium TA1537 assessed as number of revertants per plate at 1500 ug/plate in absence of rat liver S9 fraction by Ames test (reference value: 19 +/- 9)", "assay_type": "toxicity", "conditions": "salmonella enterica subsp. enterica serovar typhimurium"}, "[12]": {"test_system": "Plasmodium falciparum", "assay": "Antimalarial activity against intraerythrocytic stage of Plasmodium falciparum assessed as time required to clear 99.9% of initial parasite population at 30 times IC50 preincubated for 24 hrs followed by [3H]-hypoxanthine addition measured after 24 hrs by scintillation counting method", "assay_type": "functional", "outline": "as §1"}, "[13]": {"test_system": "Escherichia coli", "assay": "Genotoxicity in Escherichia coli WP2uvrA assessed as number of revertants per plate at 50 ug/plate in presence of rat liver S9 fraction by Ames test (reference value: 42 +/- 6)", "assay_type": "toxicity"}, "[14]": {"test_system": "Salmonella typhimurium", "assay": "Genotoxicity in Salmonella typhimurium TA98 assessed as number of revertants per plate at 15 ug/plate in presence of rat liver S9 fraction by Ames test (reference value: 19 +/- 8)", "assay_type": "toxicity", "conditions": "salmonella enterica subsp. enterica serovar typhimurium"}, "[15]": {"assay": "Clearance in Beagle dog at 5 mg/kg, iv by HPLC/MS analysis", "assay_type": "ADME, organism-based, Canis lupus familiaris", "conditions": "in vivo", "outline": "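Female CD-1 mice, male SD rats and beagle dogs received 5 mg/kg either iv or by oral gavage. Vehicle was PEG 300/propylene glycol/water (55/25/20, pH 6). Blood was sampled and drug measured by HPLC-MS/MS.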"}, "[16]": {"test_system": "Salmonella typhimurium", "assay": "Genotoxicity in Salmonella typhimurium TA1535 assessed as number of revertants per plate at 15 ug/plate in presence of rat liver S9 fraction by Ames test (reference value: 10)", "assay_type": "toxicity", "conditions": "salmonella enterica subsp. enterica serovar typhimurium"}, "[17]": {"test_system": "Plasmodium falciparum", "assay": "Antimalarial activity against intraerythrocytic stage of Plasmodium falciparum assessed as parasite reduction ratio at 30 times IC50 preincubated for 24 hrs followed by [3H]-hypoxanthine addition measured after 24 hrs by scintillation counting method", "assay_type": "functional", "outline": "as §1"}, "[18]": {"test_system": "Salmonella typhimurium", "assay": "Genotoxicity in Salmonella typhimurium TA100 assessed as number of revertants per plate at 5000 ug/plate in absence of rat liver S9 fraction by Ames test (reference value: 154 +/- 9)", "assay_type": "toxicity", "conditions": "salmonella enterica subsp. enterica serovar typhimurium"}, "[19]": {"test_system": "Salmonella typhimurium", "assay": "Genotoxicity in Salmonella typhimurium TA1537 assessed as number of revertants per plate at 5 ug/plate in presence of rat liver S9 fraction by Ames test (reference value: 11 +/- 4)", "assay_type": "toxicity", "conditions": "salmonella enterica subsp. enterica serovar typhimurium"}, "[20]": {"assay": "AUC in rat at 2000 mg/kg administered via oral gavage", "assay_type": "ADME, organism-based", "conditions": "in vivo"}, "[21]": {"test_system": "Lymphocyte", "assay": "Genotoxicity in human lymphocytes assessed as increase in frequency of micronucleated cells at 80 ug/mL after 28 hrs in absence of rat liver S9 fraction by micronucleus assay (reference value: 0.74%)", "assay_type": "toxicity, cell-based"}, "[22]": {"test_system": "Salmonella typhimurium", "assay": "Genotoxicity in Salmonella typhimurium TA100 assessed as number of revertants per plate at 150 ug/plate in presence of rat liver S9 fraction by Ames test (reference value: 141 +/- 1)", "assay_type": "toxicity", "conditions": "salmonella enterica subsp. enterica serovar typhimurium"}, "[23]": {"test_system": "Salmonella typhimurium", "assay": "Genotoxicity in Salmonella typhimurium TA98 assessed as number of revertants per plate at 5 ug/plate in presence of rat liver S9 fraction by Ames test (reference value: 19 +/- 8)", "assay_type": "toxicity", "conditions": "salmonella enterica subsp. enterica serovar typhimurium"}, "[24]": {"test_system": "Plasmodium berghei", "assay": "Antimalarial activity against Plasmodium berghei infected in Swiss Webster mouse assessed as mouse survival rate at 0.3 mg/kg administered once daily via oral gavage for 4 consecutive days beginning 1 hr after infection measured on day 7 post infection relative to control", "assay_type": "functional", "outline": "(§2)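 Mice given an intraperitoneal injection of P. berghei-infected erythrocytes taken from a previously infected animal. Oral dosing once daily for 4 consecutive days, starting 1 h after infection. Vehicle: polyethylene glycol 300/propylene glycol/water (weight ratio 55/25/20). Percent survival recorded daily from day 4 to day 20. Chloroquine 30 mg/kg and vehicle-only groups served as controls.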"}, "[25]": {"test_system": "Plasmodium berghei", "assay": "Antimalarial activity against Plasmodium berghei infected in Swiss Webster mouse assessed as mouse survival rate at 1 mg/kg administered once daily via oral gavage for 4 consecutive days beginning 1 hr after infection measured on day 7 post infection relative to control", "assay_type": "functional", "outline": "as §2"}, "[26]": {"test_system": "Plasmodium berghei", "assay": "Antimalarial activity against Plasmodium berghei infected in Swiss Webster mouse assessed as mouse survival rate at 1 mg/kg administered once daily via oral gavage for 4 consecutive days beginning 1 hr after infection measured on day 6 post infection relative to control", "assay_type": "functional", "outline": "as §2"}, "[27]": {"test_system": "Plasmodium berghei", "assay": "Antimalarial activity against Plasmodium berghei infected in Swiss Webster mouse assessed as mouse survival rate at 3 mg/kg administered once daily via oral gavage for 4 consecutive days beginning 1 hr after infection measured on day 6 post infection relative to control", "assay_type": "functional", "outline": "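P. berghei-infected erythrocytes taken from a previously infected mouse were injected intraperitoneally. Oral dosing, once daily for 4 consecutive days, began 1 h after infection, in polyethylene glycol 300/propylene glycol/water (55/25/20 by weight). Chloroquine at 30 mg/kg was the positive control, with a vehicle-only group. Percent survival was recorded daily from day 4 to day 20.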"}, "[28]": {"test_system": "Plasmodium berghei", "assay": "Antimalarial activity against Plasmodium berghei infected in Swiss Webster mouse assessed as mouse survival rate at 0.3 mg/kg administered once daily via oral gavage for 4 consecutive days beginning 1 hr after infection measured on day 5 post infection relative to control", "assay_type": "functional", "outline": "as §2"}},
  "data": [
    {"smiles": "Cc1c(Oc2cnc(C(=O)N3CC(C)(O)C3)cn2)ccc2c1B(O)OC2", "values": [
      {"measurement": "Activity", "setting": "[1]", "value": 13},
      {"measurement": "IC50", "setting": "[2]", "value": 62, "unit": "nM"},
      {"measurement": "Activity", "setting": "[3]", "value": 35},
      {"measurement": "Activity", "setting": "[4]", "value": 43},
      {"measurement": "Activity", "setting": "[5]", "value": 13},
      {"measurement": "Vd", "setting": "[6]", "value": 0.831, "unit": "L/kg"},
      {"measurement": "Activity", "setting": "[7]", "value": 14},
      {"measurement": "Activity", "setting": "[8]", "value": 17},
      {"measurement": "Time", "setting": "[9]", "value": 0, "unit": "h"},
      {"measurement": "Activity", "setting": "[10]", "value": 35},
      {"measurement": "Activity", "setting": "[11]", "value": 10},
      {"measurement": "T99.9%", "setting": "[12]", "value": 30, "unit": "h"},
      {"measurement": "Activity", "setting": "[13]", "value": 44},
      {"measurement": "Activity", "setting": "[14]", "value": 13},
      {"measurement": "clearance", "setting": "[15]", "value": 0.505, "unit": "mL/min/kg"},
      {"measurement": "Activity", "setting": "[16]", "value": 12},
      {"measurement": "log(ratio)", "setting": "[17]", "value": 4.9},
      {"measurement": "Activity", "setting": "[18]", "value": 20},
      {"measurement": "Activity", "setting": "[19]", "value": 22},
      {"measurement": "AUC", "setting": "[20]", "value": 742, "unit": "µg·h/mL"},
      {"measurement": "Activity", "setting": "[21]", "value": 1.28, "unit": "%"},
      {"measurement": "Activity", "setting": "[22]", "value": 154},
      {"measurement": "Activity", "setting": "[23]", "value": 15}
    ]},
    {"smiles": "Cc1c(Oc2cnc(C(=O)NC(C)CO)cn2)ccc2c1B(O)OC2", "note": "(stereo not drawn)", "values": [
      {"measurement": "survival at 0.3 mg/kg", "setting": "[24]", "value": 20, "unit": "%"},
      {"measurement": "survival at 1 mg/kg", "setting": "[25]", "value": 20, "unit": "%"},
      {"measurement": "survival at 1 mg/kg", "setting": "[26]", "value": 20, "unit": "%"},
      {"measurement": "survival at 3 mg/kg", "setting": "[27]", "value": 60, "unit": "%"},
      {"measurement": "survival at 0.3 mg/kg", "setting": "[28]", "value": 20, "unit": "%"}
    ]}
  ]
}
